Results on three molecules are retold here after ChEMBL document CHEMBL2040794, “Synthesis and structure-activity analysis of new phosphonium salts with potent activity against African trypanosomes” (J Med Chem, 2012).

In data set [1] the test system is Trypanosoma brucei brucei. The data set is described as follows: Antitrypanosomal activity against wild type Trypanosoma brucei brucei Lister 427 assessed as decrease in viability at 70 to 120 times EC50 after 8 hrs by propidium iodide staining-based fluorescence microscopic analysis. Type of data set: functional, organism-based. The procedure, abridged:
(§1)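 Real-time propidium iodide integrity assay: 5 × 10⁵ trypanosomes per well in HMI-9 plus 10% FBS containing 9 μM PI, 37 °C, 5% CO₂. Fluorescence read on a plate fluorimeter (ex 544/em 620 nm) every 2 min for 250 cycles, more than 8 h. Strains run in parallel on one plate.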

Data set [2] has as its system Trypanosoma brucei rhodesiense. The data set is described as follows: Antitrypanosomal activity against Trypanosoma brucei rhodesiense STIB900 infected in rat L6 cells after 72 hrs by alamar blue assay. Type of data set: functional, organism-based. The settings on record: Trypanosoma brucei, STIB900, 72 h. Background: Alamar Blue is a resazurin reagent that responds to reducing activity.

Data set [3] concerns L6. The data set is described as follows: Cytotoxicity against rat L6 cells after 72 hrs by alamar blue assay. The class given is cell-based. As to conditions: Rattus norvegicus, L6, 72 h.
The nature of data set [4]: Selectivity index, ratio of EC50 for rat L6 cells to EC50 for Trypanosoma brucei rhodesiense STIB900. Type of data set: toxicity, cell-based. As to conditions: L6 cells, read-out: Ratio EC50. The procedure, abridged: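 Ratio of EC₅₀ in L6 cells to EC₅₀ against T. b. rhodesiense STIB900, both from Alamar blue assays.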
The test system of data set [5] is Trypanosoma brucei brucei. Nature of the data set: Antitrypanosomal activity against wild type Trypanosoma brucei brucei Lister 427 after 3 days by alamar blue assay. The class given is functional, organism-based. As to conditions: Trypanosoma brucei, Lister 427, 72 h. The method in brief:
(§2)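 Bloodstream-form T. b. brucei (wild-type s427; TbAT1-KO, made from s427 by TbAT1 deletion; B48, selected from TbAT1-KO in vitro on pentamidine, lacking functional HAPT1). Cells were exposed to compound for 48 h, then resazurin (Alamar blue) was added for a further 24 h. A single fluorescence reading gave EC50.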

Data set [6] concerns Trypanosoma brucei brucei. Nature of the data set: Antitrypanosomal activity against diminazene aceturate-resistant TbAT1 gene-deficient Trypanosoma brucei brucei AT1-KO after 3 days by alamar blue assay. The class given is functional, organism-based. As to conditions: Trypanosoma brucei, AT1-KO, 72 h. The method in brief: as §2
Data set [7] relates to Trypanosoma brucei brucei. The data set is described as follows: Resistance factor, ratio of EC50 for diminazene aceturate-resistant TbAT1 gene-deficient Trypanosoma brucei brucei AT1-KO to EC50 for wild type Trypanosoma brucei brucei Lister 427. The class given is functional. The method in brief:
(§3)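 Resistance factor is the EC50 in the resistant line (TbAT1-KO or B48) divided by the EC50 in wild-type s427. […] Resistant and wild-type EC50s were compared by Student t-test.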

In data set [8] the test system is Trypanosoma brucei brucei. Nature of the data set: Antitrypanosomal activity against diminazene-, pentamidine-, and melaminophenyl arsenical-resistant HAPT1-deficient Trypanosoma brucei brucei B48 after 3 days by alamar blue assay. As to conditions: Trypanosoma brucei, B48, 72 h. The class given is functional, organism-based. The method in brief:
as §2

In data set [9] the test system is Trypanosoma brucei brucei. The data set is described as follows: Resistance factor, ratio of EC50 for diminazene-, pentamidine-, and melaminophenyl arsenical-resistant HAPT1-deficient Trypanosoma brucei brucei B48 to EC50 for wild type Trypanosoma brucei brucei Lister 427. Type of data set: functional. The procedure, abridged: as §3
A short description of data set [10]: Cytotoxicity against human HEK cells after 3 days by alamar blue assay. The class given is cell-based, HEK293. The settings on record: Homo sapiens, HEK293, 72 h. The procedure, abridged: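 Human embryonic kidney cells tested by resazurin (Alamar blue) assay: 48 h with compound, then 24 h more after dye addition, single reading; EC₅₀ derived.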
A short description of data set [11]: Selectivity index, ratio of EC50 for human HEK cells to EC50 for wild type Trypanosoma brucei brucei Lister 427. As to conditions: HEK cells, read-out: Ratio EC50. Type of data set: toxicity, cell-based, HEK293. The method in brief:
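Ratio of EC₅₀ in HEK cells to EC₅₀ in wild-type T. b. brucei s427, both from resazurin assays.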

Data set [12] relates to Trypanosoma brucei brucei. Nature of the data set: Antitrypanosomal activity against wild type Trypanosoma brucei brucei Lister 427 assessed as decrease in viability at > 3.3 uM after 8 hrs by propidium iodide staining-based fluorescence microscopic analysis. The class given is functional, organism-based. The method in brief: as §1
In data set [13] the test system is Trypanosoma brucei brucei. The data set is described as follows: Antitrypanosomal activity against diminazene aceturate-resistant TbAT1 gene-deficient Trypanosoma brucei brucei AT1-KO assessed as decrease in viability at > 3.3 uM after 8 hrs by propidium iodide staining-based fluorescence microscopic analysis. Type of data set: functional, organism-based. The method in brief: (§4)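 Trypanosomes at 5 × 10⁵ cells/well in HMI-9 with 10% FBS and 9 μM propidium iodide, with compound at a range of concentrations. Fluorescence (ex 544, em 620 nm) was read every 2 min for 250 cycles (>8 h) at 37 °C and 5% CO2. All three strains ran in parallel on one plate, with drug-free controls.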

For data set [14], the system named is Trypanosoma brucei brucei. Nature of the data set: Antitrypanosomal activity against diminazene-, pentamidine-, and melaminophenyl arsenical-resistant HAPT1-deficient Trypanosoma brucei brucei B48 harboring HAPT mutant gene assessed as decrease in viability at > 3.3 uM after 8 hrs by propidium iodide staining-based fluorescence microscopic analysis. Type of data set: functional, organism-based. The method in brief: as §4

A short description of data set [15]: Inhibition of Trypanosoma brucei brucei HAPT1 assessed as [3H]-pentamidine uptake after 60 secs by scintillation counting. The procedure, abridged: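 HAPT1 transport: late-log T. b. brucei grown in HMI-9 + 10% FBS, washed into HEPES/bicarbonate assay buffer with 14 mM glucose, pH 7.3. [³H]-pentamidine at 30 nM final for 60 s with inhibitor; stopped with 2 mM ice-cold unlabeled pentamidine and spin through oil. Scintillation counting, sigmoid fit for Ki; triplicates, ≥3 independent experiments.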

Data set [16] can be described thus: Inhibition of Trypanosoma brucei brucei LAPT1 assessed as [3H]-pentamidine uptake after 120 secs by scintillation counting. The method in brief:
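LAPT1 transport: late-log trypanosomes from HMI-9/10% FBS culture washed into pH 7.3 HEPES-bicarbonate-glucose buffer; 1 μM final [³H]-pentamidine uptake over 120 s with competitor. Uptake terminated with 2 mM ice-cold pentamidine and oil centrifugation; counted by scintillation, Ki from sigmoid curves; triplicate, at least three separate occasions.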

Data set [17] relates to Trypanosoma brucei brucei. Nature of the data set: Antitrypanosomal activity against diminazene aceturate-resistant TbAT1 gene-deficient Trypanosoma brucei brucei AT1-KO assessed as decrease in viability at 15 times EC50 after 8 hrs by propidium iodide staining-based fluorescence microscopic analysis. The class given is functional, organism-based. The procedure, abridged: as §4

For data set [18], the system named is Trypanosoma brucei brucei. The data set is described as follows: Antitrypanosomal activity against diminazene-, pentamidine-, and melaminophenyl arsenical-resistant HAPT1-deficient Trypanosoma brucei brucei B48 harboring HAPT mutant gene assessed as decrease in viability at 15 times EC50 after 8 hrs by propidium iodide staining-based fluorescence microscopic analysis. The class given is functional, organism-based. The method in brief:
as §4

In data set [19] the test system is Trypanosoma brucei brucei. The data set is described as follows: Antitrypanosomal activity against Trypanosoma brucei brucei bloodstream forms assessed as decrease in cell count at EC50 after 36 hrs by hemocytometric analysis. The class given is functional, organism-based. The procedure, abridged: (§5)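 Bloodstream-form T. b. brucei cultures started at 10⁵ cells/mL, with or without a range of compound concentrations (0.05, 0.25, 1 μM for the example shown) present continuously. Cell density tracked over 48 h by manual hemocytometer counts done in triplicate; mean values plotted.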

Data set [20] relates to Trypanosoma brucei brucei. The data set is described as follows: Antitrypanosomal activity against Trypanosoma brucei brucei bloodstream forms assessed as decrease in cell count at 2 times EC50 after 12 hrs by hemocytometric analysis. The class given is functional, organism-based. The method in brief: as §5
Data set [21] deals with Trypanosoma brucei brucei. The data set is described as follows: Antitrypanosomal activity against Trypanosoma brucei brucei bloodstream forms assessed as decrease in cell count at 0.25 uM treated for 48 hrs followed by washout after 30 mins and measured after 48 hrs by hemocytometric analysis. Type of data set: functional, organism-based. The method in brief: (§6)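 T. b. brucei bloodstream forms seeded at 10⁵ cells/mL with 0.25 μM compound; drug removed by centrifugation (1100g) after 30 min or 4 h and cells resuspended in drug-free fresh medium, or fresh medium still containing 0.25 μM compound; drug-free control run alongside. Growth followed over 48 h by microscopic hemocytometer counts in triplicate, averages reported.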

Data set [22] relates to Trypanosoma brucei brucei. Nature of the data set: Antitrypanosomal activity against Trypanosoma brucei brucei bloodstream forms assessed as decrease in cell count at 0.25 uM treated for 48 hrs followed by washout after 4 hrs by hemocytometric analysis. The class given is functional, organism-based. The procedure, abridged:
as §6

In data set [23] the test system is Trypanosoma brucei brucei. The data set is described as follows: Antitrypanosomal activity against Trypanosoma brucei brucei bloodstream forms assessed as decrease in cell count at 0.25 uM treated for 48 hrs followed by washout after 4 hrs measured after 44 hrs by hemocytometric analysis. The class given is functional, organism-based. The procedure, abridged:
as §6

In data set [24] the test system is Trypanosoma brucei brucei. The data set is described as follows: Antitrypanosomal activity against wild type Trypanosoma brucei brucei Lister 427 assessed as decrease in viability at >700 times EC50 after 8 hrs by propidium iodide staining-based fluorescence microscopic analysis. The class given is functional, organism-based. The procedure, abridged:
as §1

Active and inactive are the calls of the source. No cut-off for these calls is given here.

For orientation: EC50 means the concentration needed to bring the measured effect to its halfway point. Low readings indicate greater potency, high ones weaker potency. As usually defined, the Ki is the dissociation constant of the complex between target and ligand, obtained from inhibition or displacement. For `CCCCC[P+](CCCCC)(CCCCC)Cc1ccc(C(=O)c2ccc(C[P+](CCCCC)(CCCCC)CCCCC)cc2)cc1.[Br-].[Br-]`, the outcome in data set [1], in data set [12], in data set [13], in data set [14], in data set [17] and in data set [18] was Active. The EC50 in [2] worked out at 289 nM; in data set [3], 8700 nM; in data set [5] it was 200 nM; in [6] it was 170 nM; in [8], 180 nM; in [10], 66800 nM. Moreover, the selectivity ratio in data set [4] is 30; in [11], 338. Also, the figures for the “Ratio EC50” value in [7] and in data set [9] were 0.8 and 0.9, respectively. The Ki was 5200 nM in data set [15] and 2200 nM in data set [16].

As to `CCCCCC[P+](CCCCCC)(CCCCCC)Cc1ccc(Oc2ccc(C[P+](CCCCCC)(CCCCCC)CCCCCC)cc2)cc1.[Br-].[Br-]`, the EC50 in data set [2] was 109 nM; in [3], 1030 nM; in data set [5], 37 nM; in data set [6], 45 nM; in data set [8], 41 nM; in data set [10], 22100 nM. For the same molecule, the selectivity ratio came out at 9 in data set [4] and 593 in data set [11]. Besides, the “Ratio EC50” value in data set [7] was 1.2; in data set [9] it was 1.1. The inhibition constant (Ki) was 53000 nM in data set [15] and 7200 nM in [16]. Also, the result in data set [19], in [20], in data set [22] and in data set [23] was Active. Further, the outcome in data set [21] was inactive.

With `Cc1ccc(C[P+](c2ccccc2)(c2ccccc2)c2ccccc2)cc1`, the outcome in data set [24] was Active.
